Holding throughout (type): functional
Test [1] has as its system Klebsiella pneumoniae. Put plainly: Antimicrobial activity against Klebsiella pneumoniae RSHM 574 after 24 hrs. The settings on record: RSHM 574, 24 h. The procedure, abridged:
(§1)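 MIC by twofold serial dilution in Mueller-Hinton broth (MHB); MHB also used to dilute the bacterial suspension. Wells held 10^3 cfu/ml bacteria after inoculation. Controls: 80% DMSO, 20% EtOH, methanol, DMSO, PBS, organism alone and medium alone. Triplicate in each run. MIC taken as the lowest concentration completely inhibiting macroscopic growth.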

The test system of test [2] is Staphylococcus aureus. Put plainly: Antimicrobial activity against multidrug-resistant Staphylococcus aureus after 24 hrs. The procedure, abridged: (§2)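 Twofold serial broth dilution in Mueller-Hinton broth. MHB was used both to dilute the bacterial suspension and for the twofold compound dilutions, giving 10^3 cfu/ml bacteria per well after inoculation. Solvent, medium and organism-only wells served as controls. Each organism was run in triplicate.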

Test [3] concerns Escherichia coli. Put plainly: Antimicrobial activity against multidrug-resistant Escherichia coli after 24 hrs. An outline of the steps: as §2
The subject of test [4] is Candida albicans. Put plainly: Antimicrobial activity against multidrug-resistant Candida albicans isolates after 24 to 48 hrs. An outline of the steps:
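Yeast broth microdilution following CLSI M27-A, with Sabouraud dextrose medium noted for antifungal assays. Fresh cultures at McFarland 0.5 (10^6 cfu/ml) were diluted to 10^4 cfu/ml and inoculated into twofold compound dilutions. Trays were incubated at 35 °C in a humid chamber and read at 48 h, in triplicate. MIC was the lowest concentration giving complete macroscopic growth inhibition.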

The subject of test [5] is Klebsiella pneumoniae. Put plainly: Antimicrobial activity against multidrug-resistant Klebsiella pneumoniae after 24 hrs. The procedure, abridged:
as §2

Another test deals with Pseudomonas aeruginosa. Put plainly: Antimicrobial activity against Pseudomonas aeruginosa ATCC […] after 24 hrs. The procedure, abridged:
as §1

The subject of test [6] is Escherichia coli. Put plainly: Antimicrobial activity against Escherichia coli ATCC 25922 after 24 hrs. Particulars: ATCC 25922, 24 h. An outline of the steps: as §1
The test system of test [7] is Candida albicans. Put plainly: Antimicrobial activity against Candida albicans ATCC 10231 after 24 to 48 hrs. The procedure, abridged:
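Twofold serial dilution following CLSI M27-A. Yeast suspension made at 10^4 cfu/ml by diluting a fresh culture at McFarland 0.5 (10^6 cfu/ml). Inoculated into the diluted compound, incubated at 35 °C in a humid chamber, read after 48 h. Triplicate in each run. MIC is the lowest concentration completely inhibiting macroscopic growth.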

Test [8] concerns Bacillus subtilis. Put plainly: Antimicrobial activity against ceftriazone-resistant Bacillus subtilis after 24 hrs. The procedure, abridged:
as §2

Test [9] relates to Bacillus subtilis. Put plainly: Antimicrobial activity against Bacillus subtilis ATCC 6633 after 24 hrs. Particulars: for MIC: Bacillus subtilis, ATCC 6633, 24 h. The procedure, abridged:
as §1

The subject of test [10] is Staphylococcus aureus. Put plainly: Antimicrobial activity against Staphylococcus aureus ATCC 25923 after 24 hrs. The settings on record: ATCC 25923, 24 h. The procedure, abridged:
as §2

In brackets after ≈: the same amount, converted by molar mass.

Results on 16 compounds are retold here after ChEMBL document CHEMBL1138547, “Synthesis, biological evaluation and 2D-QSAR analysis of benzoxazoles as antimicrobial agents” (2009).

As for `Nc1ccc2oc(-c3ccccc3)nc2c1`, the MIC (commonly the lowest concentration found to suppress growth) against Klebsiella pneumoniae [1] was found to be 50 µg/mL (≈ 238 µM); against Staphylococcus aureus [2], 100 µg/mL (≈ 476 µM); against Escherichia coli [3], 50 µg/mL (≈ 238 µM); with Candida albicans [4] it was 50 µg/mL (≈ 238 µM); with Klebsiella pneumoniae [5], 100 µg/mL (≈ 476 µM); with Pseudomonas aeruginosa, 50 µg/mL (≈ 238 µM). For the same compound, the MIC came to 50 µg/mL (≈ 238 µM) with Escherichia coli [6]; 100 µg/mL (≈ 476 µM) against Candida albicans [7]; 50 µg/mL (≈ 238 µM) against Bacillus subtilis [8]; 12.5 µg/mL (≈ 59.5 µM) against Bacillus subtilis [9]; 100 µg/mL (≈ 476 µM) with Staphylococcus aureus [10]. The “log(1/C)” value in the test on Bacillus subtilis [9] amounted to 4.226.
On to `Cc1ccc(-c2nc3ccc(C)cc3o2)c(C)c1`, for which, in the test with Bacillus subtilis [9], the “log(1/C)” value was determined as 3.676 and inhibition of growth (MIC) required 50 µg/mL (≈ 211 µM).
As to `CCc1ccc(-c2nc3cc(N)ccc3o2)cc1`, the MIC came out at 50 µg/mL (≈ 210 µM) with Klebsiella pneumoniae [1]; 100 µg/mL (≈ 420 µM) with Staphylococcus aureus [2]; 100 µg/mL (≈ 420 µM) in the test with Escherichia coli [3]; 50 µg/mL (≈ 210 µM) in the test with Candida albicans [4]; 100 µg/mL (≈ 420 µM) against Klebsiella pneumoniae [5]; 50 µg/mL (≈ 210 µM) with Pseudomonas aeruginosa. Also, the minimum inhibitory concentration (MIC) was 50 µg/mL (≈ 210 µM) in the test on Escherichia coli [6]; 50 µg/mL (≈ 210 µM) in the test with Candida albicans [7]; 50 µg/mL (≈ 210 µM) against Bacillus subtilis [8]; 12.5 µg/mL (≈ 52.5 µM) with Bacillus subtilis [9]; 25 µg/mL (≈ 105 µM) in the test with Staphylococcus aureus [10]. For the same compound, in the test with Bacillus subtilis [9], the “log(1/C)” value turned out to be 4.28.
For `Cc1ccc2oc(-c3ccc([N+](=O)[O-])cc3)nc2c1`, in the test with Bacillus subtilis [9], the “log(1/C)” value came out at 4.609 and the MIC was found to be 6.25 µg/mL (≈ 24.6 µM).
Consider `COc1ccc(-c2nc3ccc(C)cc3o2)c(OC)c1`, for which, in the test with Bacillus subtilis [9], the “log(1/C)” value was determined as 4.032.
Turning to `COc1ccc(-c2nc3cc(C)ccc3o2)c(OC)c1`, in the test on Bacillus subtilis [9], the “log(1/C)” value was 4.032.
With `O=[N+]([O-])c1ccc2nc(-c3ccc(Br)cc3)oc2c1`, the MIC against Klebsiella pneumoniae [1] was 50 µg/mL (≈ 157 µM); against Staphylococcus aureus [2], 400 µg/mL (≈ 1250 µM); in the test on Escherichia coli [3], 25 µg/mL (≈ 78.3 µM); with Candida albicans [4], 50 µg/mL (≈ 157 µM); against Klebsiella pneumoniae [5], 100 µg/mL (≈ 313 µM); in the test with Pseudomonas aeruginosa, 50 µg/mL (≈ 157 µM). Moreover, the MIC with Escherichia coli [6] amounted to 50 µg/mL (≈ 157 µM); with Candida albicans [7], 100 µg/mL (≈ 313 µM); against Bacillus subtilis [8] it was 50 µg/mL (≈ 157 µM); with Bacillus subtilis [9] it was 12.5 µg/mL (≈ 39.2 µM); with Staphylococcus aureus [10], 100 µg/mL (≈ 313 µM). Also, the “log(1/C)” value in the test with Bacillus subtilis [9] was found to be 4.407.
As for `O=[N+]([O-])c1ccc2nc(-c3ccccc3)oc2c1`, the MIC against Klebsiella pneumoniae [1] stood at 50 µg/mL (≈ 208 µM); in the test with Staphylococcus aureus [2], 100 µg/mL (≈ 416 µM); against Escherichia coli [3] it was 25 µg/mL (≈ 104 µM); in the test on Candida albicans [4] it was 50 µg/mL (≈ 208 µM); against Klebsiella pneumoniae [5], 100 µg/mL (≈ 416 µM); against Pseudomonas aeruginosa, 50 µg/mL (≈ 208 µM). Moreover, the MIC with Escherichia coli [6] turned out to be 50 µg/mL (≈ 208 µM); in the test on Candida albicans [7], 100 µg/mL (≈ 416 µM); against Bacillus subtilis [8], 25 µg/mL (≈ 104 µM); against Bacillus subtilis [9], 25 µg/mL (≈ 104 µM); against Staphylococcus aureus [10], 200 µg/mL (≈ 833 µM). Also, the “log(1/C)” value with Bacillus subtilis [9] came to 3.983.
Regarding `Nc1ccc2oc(-c3ccc(F)cc3)nc2c1`, the MIC in the test with Klebsiella pneumoniae [1] is 50 µg/mL (≈ 219 µM); against Staphylococcus aureus [2], 100 µg/mL (≈ 438 µM); against Escherichia coli [3] it was 100 µg/mL (≈ 438 µM); against Candida albicans [4], 50 µg/mL (≈ 219 µM); with Klebsiella pneumoniae [5], 100 µg/mL (≈ 438 µM); in the test with Pseudomonas aeruginosa, 50 µg/mL (≈ 219 µM). In addition, the minimal inhibitory concentration (MIC) amounted to 50 µg/mL (≈ 219 µM) in the test on Escherichia coli [6]; 50 µg/mL (≈ 219 µM) with Candida albicans [7]; 50 µg/mL (≈ 219 µM) with Bacillus subtilis [8]; 25 µg/mL (≈ 110 µM) against Bacillus subtilis [9]; 50 µg/mL (≈ 219 µM) against Staphylococcus aureus [10]. In addition, in the test with Bacillus subtilis [9], the log(1/C) stood at 3.96.
For the compound `Cc1ccc2nc(-c3ccc(Cl)cc3Cl)oc2c1`, in the test on Bacillus subtilis [9], the “log(1/C)” value was found to be 4.046 and the MIC worked out at 25 µg/mL (≈ 89.9 µM).
For the compound `Cc1ccc(Cc2nc3cc([N+](=O)[O-])ccc3o2)cc1`, the minimal inhibitory concentration (MIC) against Klebsiella pneumoniae [1] turned out to be 50 µg/mL (≈ 186 µM); with Staphylococcus aureus [2], 50 µg/mL (≈ 186 µM); in the test on Escherichia coli [3], 50 µg/mL (≈ 186 µM); in the test on Candida albicans [4] it was 25 µg/mL (≈ 93.2 µM); in the test with Klebsiella pneumoniae [5] it was 50 µg/mL (≈ 186 µM); in the test on Pseudomonas aeruginosa it was 50 µg/mL (≈ 186 µM). Moreover, the MIC in the test on Escherichia coli [6], in the test on Candida albicans [7], in the test on Bacillus subtilis [8], against Bacillus subtilis [9] and against Staphylococcus aureus [10] was 50 µg/mL (≈ 186 µM) each time. For the same compound, in the test on Bacillus subtilis [9], the “log(1/C)” value amounted to 3.73.
Turning to `COc1ccccc1-c1nc2cc(C)ccc2o1`, in the test with Bacillus subtilis [9], the “log(1/C)” value is on record as 3.981 and it took 25 µg/mL (≈ 104 µM) to inhibit growth (MIC).
For the compound `Nc1ccc2nc(Cc3ccc(Br)cc3)oc2c1`, the MIC with Klebsiella pneumoniae [1] stood at 50 µg/mL (≈ 165 µM); against Staphylococcus aureus [2], 100 µg/mL (≈ 330 µM); in the test with Escherichia coli [3] it was 100 µg/mL (≈ 330 µM); in the test with Candida albicans [4], 100 µg/mL (≈ 330 µM); against Klebsiella pneumoniae [5], 100 µg/mL (≈ 330 µM); with Pseudomonas aeruginosa, 50 µg/mL (≈ 165 µM). Further, the MIC was 50 µg/mL (≈ 165 µM) with Escherichia coli [6]; 50 µg/mL (≈ 165 µM) against Candida albicans [7]; 50 µg/mL (≈ 165 µM) in the test on Bacillus subtilis [8]; 25 µg/mL (≈ 82.5 µM) in the test with Bacillus subtilis [9]; 100 µg/mL (≈ 330 µM) in the test on Staphylococcus aureus [10]. For the same compound, the “log(1/C)” value in the test on Bacillus subtilis [9] is 4.084.
For `Cc1ccc2oc(-c3ccc(Cl)cc3)nc2c1`, in the test on Bacillus subtilis [9], the “log(1/C)” value is on record as 4.29 and the minimum inhibitory concentration (MIC) turned out to be 12.5 µg/mL (≈ 51.3 µM).
On to `Cc1ccc(-c2nc3cc(C)ccc3o2)c(C)c1`, for which the “log(1/C)” value in the test on Bacillus subtilis [9] is listed as 3.977.
With `Cc1ccc2nc(-c3ccc(Cl)cc3)oc2c1`, in the test on Bacillus subtilis [9], the “log(1/C)” value amounted to 4.29 and the lowest concentration to inhibit growth (MIC) was 12.5 µg/mL (≈ 51.3 µM).
